ChEMBL document CHEMBL4513216, “Probing the Open Global Health Chemical Diversity Library for Multistage-Active Starting Points for Next-Generation Antimalarials” (ACS Infect Dis, 2020)

Assay: Toxicity liver stage against HepG2, at 10uM
Assay type: cell-based
Set-up: test concentration 10 uM, cell line HepG2-A16-CD81EGFP
Conditions: human, HepG2-A16-CD81EGFP cells; read-out: INHIBITION
Procedure, shortened: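 Uninfected HepG2-A16-CD81EGFP cells, 3 × 10^3 per well, 1536-well, plated on prespotted compound at 10 μM final, parasite-free screening media added to match infected plates; puromycin 10 μM positive, DMSO 0.5% negative; run in parallel with 48 h PbLuc assay at 37 °C, 5% CO2; viability by CellTiter-Glo luminescence, normalized to controls.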

SMILES	cytotoxicity at 10 µM
NC(=O)c1cccc(CCNC(=O)N2CCCC2)c1	-3.88%
COc1ccc(CC(=O)N2CCCC(n3cc(C)cn3)C2)cc1F (configuration not stated)	1.88%
Cn1c(SCC(O)COCc2ccccc2Cl)nnc1C1CC1 (configuration not stated)	-2.24%
CN(Cc1nccn1C)S(=O)(=O)Cc1cccc(C#N)c1	4.16%
Cn1ncc2c(NC3CCC(N)CC3)nc(C(C)(C)C)nc21 (configuration not stated)	8%
CC(=O)Nc1cccc(CN2CCN(C3=NCC(C)(C)S3)CC2)c1	0.955%
NC(=O)COCCNC(=O)Nc1sc2ccccc2c1Cl	8.81%
Cc1nc(-c2cccc(N3CCC(NC4CCSC4)CC3)c2)cs1 (configuration not stated)	2.86%
CCOc1cccc2c1OCC(C(=O)NS(=O)(=O)c1cccs1)=C2	-2.97%
Cc1cc(C(=O)N2CCC[C@]3(C[C@@H](OCC4CC4)CO3)C2)no1	-78.9%
Cc1nc(Nc2nncs2)cc(C2CCCN2C)n1 (configuration not stated)	-22.6%
COc1cccc2c1OCC(C(=O)NCCn1nc(C)c(Cl)c1C)C2 (configuration not stated)	-5.89%
CCN(CC)CCCN1CCC(NC(=O)OC(C)(C)C)CC1	5%
O=c1c2cc3c(cc2nnn1Cc1ccccc1Cl)OCCO3	9.32%
CCCn1cc(CN2CCCC2c2cccc(-n3ccnc3)n2)cn1 (configuration not stated)	-19.6%
CC(C)NC(=O)Nc1ccc(CS(=O)(=O)C(C)(C)C)cc1	-1.97%
Cc1nc(Nc2cnccn2)cc(C2CN(C(C)C)C2)n1	-27.1%
CC(CS(C)(=O)=O)N(C(=O)Nc1cc(F)ccc1Cl)C1CC1 (configuration not stated)	-4.15%
Cc1ccc(CN(C)C)cc1NC(=O)C1CC1	1.32%
COCCNC(=O)[C@@]12CCO[C@@H]1CCN(Cc1cc(C)on1)C2	-69.8%
CC(C)CC(=O)N1CCCCC(NC(=O)CCc2cccnc2)C1 (configuration not stated)	-1.62%
O=C(c1ncccn1)N1C[C@H]2CCC[C@@]2(COCc2cccnc2)C1	1.83%
c1cnc(-c2nc(CN3CCCC(N4CCCC4)C3)cs2)nc1 (configuration not stated)	-12%

SMILES	cytotoxicity at 10 µM
O=C(Cc1ccccn1)N1CCCC(c2nccn2CC2CCC2)C1 (configuration not stated)	-2.11%
c1nc2c(c(NC3CCc4ncnn4C3)n1)CCC2 (configuration not stated)	-40.7%
CC(C)NC(=O)[C@@H]1C[C@H]2NCC[C@H]2O1	-96.9%
CCn1c(C)nnc1CN(C)C1CCN(CCCSC)C1 (configuration not stated)	-6.21%
Cc1ccccc1NC(=O)N1CCN(Cc2noc(C3CC3)n2)CC1	-17%
COc1ccc(/C=C/CN2CCC3(C2)CN(C)C(=O)O3)cc1 (configuration not stated)	0.313%
COc1ccc(OC)c(C2CCN(CC(C)(C)N3CCOCC3)C2)c1 (configuration not stated)	-0.359%
CC1CCN(C[C@H]2CN3CC[C@H]2C[C@@H]3CNC(=O)c2ccco2)CC1	-1.55%
Cc1ccc(-c2nnc(C(C)N3CCc4cncnc4C3)o2)cc1 (configuration not stated)	0.776%
Cc1ccsc1C(=O)N1CCc2ncc(CN(C)C)n2CC1	-101%
Cn1c(=O)c2cc(C(=O)NCc3ccncc3)ccc2n(C)c1=O	-11.1%
Cc1cccc(C)c1Nc1noc2c1CN(C(=O)c1ccnn1C)CC2	7.3%
CCn1ccc2ccnc(CC3CN(C(=O)Cn4ccnc4C)C3)c21	-5.87%
O=C(N1CCOCC1)N1CC[C@H]2[C@@H]1CCC(=O)N2c1ccccc1	6.53%
Cc1cc(CN(C)C(=O)NC2CCN(S(C)(=O)=O)CC2)no1	3.25%
CC(C)c1cc(=O)[nH]c(-c2ccccc2CN2CCCCCC2)n1	-2.1%
CC(Cn1cccn1)NC(=O)NCCN1CCCCCC1=O (configuration not stated)	12.3%
COC(=O)c1ccc(N(C(=O)c2ccncc2)C(C)C)c(C)c1	0.503%
CC(C)[C@H]1COC(=O)N1CC(=O)N1CCCN(C(=O)c2ccoc2)CC1	3.38%
OCc1ccc(CN(CCCn2ccnc2)Cc2cccnc2)o1	-6.75%
COc1ccc(-n2c(SC)nc(O)c(Cc3ccccc3)c2=O)cc1	-7.52%
Cn1cc(NS(=O)(=O)c2ccc3c(c2)CCCC3)ccc1=O	40.7%
COC(=O)NCC(=O)NCC(C)(C)c1cccc(Br)c1	-3.01%

SMILES	cytotoxicity at 10 µM
O=C(NCCn1cnc(C2CCCC2)cc1=O)NCc1cccs1	-7.05%
CC(=O)N1N=C(c2cccs2)OC1C(=O)NCCc1cccc(Cl)c1 (configuration not stated)	-1.66%
Cn1cccc1C(=O)N1CC[C@@H]2[C@@H]1CC(=O)N2CCN1CCOCC1	-7.41%
CC(C)CCNC(=O)Cc1cnc(-n2cccc2)s1	-2.49%
COC1CN(C(=O)C2CC2)CCC(=O)N(C)c2ccccc21 (configuration not stated)	-8.67%
CC(C)CN1C[C@@H]2CN(S(=O)(=O)c3cccs3)C[C@@H]2C1=O	4.09%
Cc1ccc(CN2C(=O)OCC2CO)c2ccccc12 (configuration not stated)	-5.21%
CN(C)S(=O)(=O)c1ccc(CNC(=O)C2CC2)cc1	7.04%
c1cncc(CN2CC(Cc3nccc4cc[nH]c34)C2)c1	-2.26%
O=C(CCC1CCCO1)NCCN1CCCCC1 (configuration not stated)	-3.79%
O=c1[nH]c2nc(N3CCSCC3)ncc2c(=O)n1-c1ccc(F)cc1	9.82%
Cc1nc(C)n(CC2CCCN(Cc3cccnc3)C2)n1 (configuration not stated)	-18.7%
Cc1ccc(CN2C[C@H]3OC(=O)N(Cc4ccccn4)[C@H]3C2)o1	4.16%
COc1cc(CNCC(O)c2ccc(C)cc2)cc2c1OCCO2 (configuration not stated)	-6.61%
CC(C)C(=O)N1CCC(NCc2c(C(C)C)nn(C)c2N(C)C)CC1	5.21%
CC1CCCN(C(=O)NCCCn2cncn2)C1 (configuration not stated)	-3.98%
CCc1nc(C2CCCN(c3nccc(C)n3)C2)no1 (configuration not stated)	-2.69%
N#Cc1ccc(N2CCCC2Cn2cccn2)nc1 (configuration not stated)	6.55%
COCCCN1CCc2cncnc2C1	-9.68%
CN1C(=N)NC(=O)/C1=C\c1ccc(-c2ccc(F)cc2)o1	13.5%
Cc1cc(C[C@@H]2COC[C@H]2NCc2ccccc2C(F)(F)F)on1	-6.15%
CCCc1nc(CNC2(c3nccs3)CCCC2)cs1	2.63%
CC(CNC(=O)N1CCN(Cc2ccon2)CC1)Cc1cccs1 (configuration not stated)	-1.26%

SMILES	cytotoxicity at 10 µM
O=C(CCCNc1ncccn1)Nc1ccc(Cn2cncn2)cc1	0.55%
CN(C(=O)COc1ccc(F)cc1)[C@@H]1CC[C@@H](n2ccnc2)[C@@H]1O	-5.28%
c1csc(CN2CCc3nnc(COc4cncnc4)n3CC2)c1	2.49%
Fc1ccc2c(c1)CCC2NCc1ccc(N2CCOCC2)cc1 (configuration not stated)	-1.54%
O=C(c1cc[nH]n1)N1CCCC(c2cc(C(F)(F)F)[nH]n2)C1 (configuration not stated)	-6.97%
c1ccc(NCc2ccsc2)c(Cn2cncn2)c1	1.42%
O=C(NCCCc1ccco1)c1ccc(N2CCOCC2)cc1	-5.54%
O=C(CCn1cnnc1)N1CCCC(c2ncc[nH]2)C1 (configuration not stated)	-9.01%
Cc1nc2ccccc2nc1CN1CCCC(Cn2cncn2)C1 (configuration not stated)	-4.57%
CC(C)c1nc(C(=O)N2CCOCC2CC(=O)c2ccco2)cs1 (configuration not stated)	-7.58%
CCc1noc(CN(CC)C(=O)CC2C(=O)NCCN2CC(C)(C)C)n1 (configuration not stated)	1.83%
COc1cc(CNC(C)Cn2cccn2)cc(OC)c1 (configuration not stated)	0.681%
O=C(CCn1cncn1)N1CC[C@@H](c2ccc3ccccc3c2)[C@H](O)C1	-5.16%
CCC(CNC(=O)COC)Oc1cccc(F)c1 (configuration not stated)	-44.6%
CC(C)OC(=O)N1C[C@@H]2CC[C@H]1CN(C(=O)c1ccccc1)C2	0.608%
Cc1cc2nc(C(C)C)cc(N3CCC(Oc4ncccn4)CC3)n2n1	13.9%
Cc1cc(O)n(-c2ccccc2Cl)c(=O)c1C#N	2.96%
CNC(=O)C(c1cccc(Cl)c1)C(C)C (configuration not stated)	2.02%
Cc1nc(CN2CC3(CCN(c4ncc(F)cn4)C3)CC2=O)cs1 (configuration not stated)	3.25%
CCc1nnc(CN2CCCCC2Cn2cncn2)o1 (configuration not stated)	-1.1%
Cc1ccc(C(=O)NCc2ccnc(N3CCN(C)CC3)c2)cn1	-2.07%
O=c1[nH]cc(Nc2ccccc2)c(=O)[nH]1	15.6%
COc1cc(C)nc(N2CCN(C(=O)c3ccn(C)c(=O)c3)CC2)n1	-12.8%

SMILES	cytotoxicity at 10 µM
CN(C)C(=O)c1csc(-c2ccoc2)n1	-1.13%
O=C(Cn1c(-c2ccco2)cc2cccnc21)N1CCCC1	-4.04%
O=C(N1CCCC1)N1CCC[C@]2(C[C@@H](OCc3ccncc3)CO2)C1	7.19%
CCOC(=O)[C@@H]1[C@H]2CN(C(=O)OC)CCN2C[C@H]1c1ccccc1	6.72%
Cn1cccc1C1CCCN1C(=O)NCCCn1cccn1 (configuration not stated)	19.2%
CC(C)Nc1cccc(C(=O)NCC(O)c2ccc(F)cc2F)c1 (configuration not stated)	14.8%
Cc1noc(NC(=O)c2cccc(Br)c2)n1	-5.3%
CCOC(=O)C1CC2(CCOCC2)N2CCC(=O)N12 (configuration not stated)	2.39%
COc1c(CNC(c2ccc(F)cc2)c2nccn2C)c(C)nn1C (configuration not stated)	-12.7%
Cn1ncc(NC(=O)Cn2ccc(-c3ccc(F)cc3)n2)n1	1.05%
O=C(Nc1ccccc1)C1=NOC2(CCCNC2)C1 (configuration not stated)	1.02%
CN1Cc2cnn(CC3CCCC3)c2C(COCC2CC2)C1 (configuration not stated)	-1.6%
COc1cc2c(cc1-c1nc3c(cnn3C(C)C3CC3)[nH]1)OCO2 (configuration not stated)	4.82%
CS(=O)(=O)Nc1ccc([C@H]2OCC(=O)N[C@@H]2CO)cc1	-5.4%
COc1cc(C(=O)NCc2ccc3c(c2)CCCN3C)cc(OC)c1Br	-6.69%
Cn1cnnc1CCC(=O)N1CCCC(OCc2cccnc2)C1 (configuration not stated)	2.66%
COc1ccccc1C(=O)N1CC2(COC(C)(C)OC2)C1	-6.4%
O=C(NCc1ccccn1)[C@]12COC[C@H]1CN(Cc1cccnc1)C2	5.64%
Cc1ccccc1SC1CCN(C(=O)[C@@H]2C[C@@H](N)CN2)CC1	-7.69%
Cc1cccc(-c2noc([C@@H]3C[C@@H](O)CN3CC3CCCCC3)n2)c1	6.41%
